# Rows were chosen to be rich in hits. Some 1.7% of all compounds tested hit in one or more screens of this group.
# SUMO1-SIM PPI: alters human SUMO1 binding to SIM partners. inhibition, % at 20 µM. SUMO1 binding to a labelled peptide, TR-FRET, 1 h. P63165. actives 0.33% (n = 360,000); in the data active means inhibition above about 37%
# Target sequence (P63165 whole entry, looked up): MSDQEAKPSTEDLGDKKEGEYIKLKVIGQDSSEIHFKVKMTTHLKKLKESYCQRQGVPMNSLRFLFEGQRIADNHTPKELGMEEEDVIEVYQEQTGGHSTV
# Scp1 inh: blocks human Scp-1 phosphatase activity | actives 0.88% (n = 340,000) | Recombinant Scp1, phosphopeptide, malachite green phosphate absorbance | inhibition, % at 20 µM;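 active means inhibition above about 50% at 20 µM, limit read from the data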;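 further: plate controls were DMSO wells with enzyme for no effect and wells lacking enzyme for full effect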
# Target sequence (Q9GZU7 76-261 limits assumed): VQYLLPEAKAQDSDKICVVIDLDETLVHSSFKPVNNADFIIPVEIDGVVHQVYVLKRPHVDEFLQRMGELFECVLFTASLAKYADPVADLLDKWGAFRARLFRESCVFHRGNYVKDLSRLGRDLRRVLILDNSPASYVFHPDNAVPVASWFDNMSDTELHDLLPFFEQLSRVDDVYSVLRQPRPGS
#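 assay system = SCP-1 phosphatase catalytic domain, residues 76-261 | buffer or medium = 50 mM Tris acetate pH 5.5, 0.005% Tween-20, 10 mM MgCl2 | incubation = enzyme reaction 45 min at room temperature, colour 5 min, stabilisation 30 min | signal = Phosphate-binding colour reagent, absorbance read at 630 nm | measure = % inhibition at 20 µM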
# STEP inh: blocks human striatal-enriched tyrosine phosphatase; P54829; inhibition, % at 20 µM; AID 588621; actives 0.25% (n = 360,000); recombinant STEP, OMFP fluorogenic substrate, fluorescence;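 active means inhibition at 20 µM, scaled per plate between control wells, above about 37%, limit read from the data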;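 further: 0% = DMSO with enzyme and substrate and 100% = substrate only without enzyme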
#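 Measure: Control-normalized % inhibition with plate pattern correction | Test system: STEP phosphatase, cell-free reaction | Medium: pH 6.0 Bis-Tris with DTT and Tween 20 | Technique: Fluorescence, 480/540 nm | Times: Reaction 20 min, ambient temperature | Doses: Single compound dose of 20 µM, 1% DMSO final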
# DNMT1 block: DNMT1 (human) enzyme inhibition | P26358 | DNMT1 molecular beacon, Hinp1I cleavage, fluorescence | inhibition (reported as % activation of signal), % at 10 µM | actives 0.83% (n = 360,000) | AID 588458; in the data active means inhibition above about 50%
# LMPTP inh: blocks human LMPTP phosphatase | actives 0.22% (n = 360,000) | recombinant LMPTP-A, OMFP fluorogenic substrate, fluorescence intensity | inhibition, % at 20 µM | AID 651560;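 active means compounds that cut the enzyme signal by at least half of the control window in the single-dose screen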;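 further: plate controls were DMSO wells with enzyme plus substrate for no effect and substrate without enzyme for full effect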
# Target sequence (P24666 whole entry, looked up): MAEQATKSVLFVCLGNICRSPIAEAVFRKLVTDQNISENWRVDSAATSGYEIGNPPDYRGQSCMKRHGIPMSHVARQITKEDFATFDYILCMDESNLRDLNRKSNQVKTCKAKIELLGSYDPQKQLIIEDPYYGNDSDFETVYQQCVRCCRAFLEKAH
#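 Test system: LMPTP-A phosphatase enzyme. Amount: LMPTP-A at 0.625 nM final in the reaction. Reagent: OMFP substrate, 400 µM final. Times: 50 min at room temperature. Signal: endpoint fluorescence intensity from OMFP dephosphorylation. Read-out basis: % inhibition. Benchmarks: no-enzyme and uninhibited controls.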
# Scp-1 conf: confirmation of human Scp-1 phosphatase inhibitors; AID 540281; recombinant SCP-1 catalytic domain, phosphate release, malachite green absorbance; inhibition, % at 20 µM; actives 61% (n = 2,500); shares compounds with Scp1 inh;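 further: plate controls were DMSO with enzyme for no effect and buffer wells lacking enzyme for full effect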
# MG interference: colorimetric interference in Scp-1 counter-screen. shares compounds with Scp1 inh. Colorimetric interference counterscreen, malachite green absorbance 630 nm. apparent inhibition (interference), % at 20 µM. 2,500 tested, under 10 active;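 further: compounds added after enzyme reaction finished so only phosphate colour detection is probed; plate controls were DMSO wells with completed Scp-1 reaction for no effect and substrate wells lacking enzyme for full effect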
# Scp-1 Tm shift: validation of human Scp-1 inhibitors by thermal shift binding. shares compounds with Scp1 inh. Recombinant SCP1, Sypro Orange thermal shift Tm. thermal shift relative to vanadate control, % at 40 µM. actives 25% (n = 1,500);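 active means substances whose mean melting-temperature shift, as a percentage of the reference inhibitor's shift, reaches about 5.3%, limit read from the data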;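 further: 0% = Tm of DMSO wells and 100% = Tm with sodium orthovanadate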
# An asterisk follows results filed as active; . = not tested or not shown.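 How the source made its calls, unless noted: active means inhibition of at least 30% at 20 µM; inactive means the rest.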
SMILES,SUMO1-SIM PPI,Scp1 inh,STEP inh,DNMT1 block,LMPTP inh,Scp-1 conf,MG interference,Scp-1 Tm shift
Cc1cccc(NC(=O)C2CCCN2S(=O)(=O)c2ccc3c(c2)n(C)c(=O)c(=O)n3C)c1 (centres undefined),2,-2,0,-4,1,0,-4,.
NNC(=O)Cn1c(-c2ccccc2)cc(=O)n2ncnc12,2,69*,-1,2,-2,-6,-5,.
COc1ccc(S(=O)(=O)NC2CC(=O)N(c3cccc(F)c3)C2)cc1OC (centres undefined),0,-3,4,1,-1,.,.,.
CC1CCc2nc3ccccc3c(C(=O)OCC(=O)N3CCc4ccccc43)c2C1 (centres undefined),8,50*,1,5,5,-20,-17,.
CCc1nc2c(OCc3cccc(Cl)c3)cccn2c1N(C)C(=O)c1ccco1,5,.,4,-6,0,.,.,.
O=C(CCC1N=C2c3ccccc3N=C(SCC(=O)NCc3ccco3)N2C1=O)NCc1ccco1 (centres undefined),3,83*,2,15,0,69*,-15,-17
Cc1ccc(S(=O)(=O)N(C)c2ccc(C(=O)NCc3cccnc3)cc2)cc1,0,79*,0,1,0,-16,-16,.
COc1ccc(NC(=O)NCCCN2CCCC2=O)cc1,4,-1,0,0,-2,.,.,.
COc1ccccc1OCCSc1nc2ccccc2n1CCC(=O)O,9,9,-1,10,-1,.,.,.
O=C(O)COc1ccc(Br)cc1/C=N/O,0,60*,11,19,3,52*,-3,-14
Cc1nc2nc3c(c(=O)n2[nH]1)CCC3,2,-2,3,3,-1,.,.,.
Cc1c(OC(=O)c2ccc([N+](=O)[O-])cc2)c2c(c[n+]1C)COC(C)(C)OC2,-18,67*,1,-1,-3,79*,-18,-6
COc1cc(/C=C2\C(=N)N3N=C(S(C)(=O)=O)SC3=NC2=O)ccc1OS(=O)(=O)c1ccc(C)cc1,14,69*,3,-1,1,75*,-16,12*
CCCCN(C=O)c1c(CC)nc2ccc(C(=O)N(C)Cc3ccccc3)cn12,4,.,-5,2,-1,.,.,.
COc1cc(OC)cc(-c2c(C#Cc3ccsc3)c3cc(-c4cccc5[nH]cc(C=O)c45)ccc3n2C)c1,7,15,-3,-9,4,.,.,.
Cc1ccc(/C=N/NC(=O)c2ccc(NC(=O)c3ccc(Cl)cc3)cc2)o1,4,3,3,27,41,.,.,.
CCCSC1=N/C(=C\c2ccc([N+](=O)[O-])o2)C(=O)S1,62*,60*,31,93*,45,72*,-17,11*
COc1ccc(N2CCN(C(CNC(=O)CC(C)(C)C)c3ccc4c(c3)OCO4)CC2)cc1 (centres undefined),3,64*,1,1,-1,-10,-10,.
Cc1ccc2nc3c(cc(C(=O)NCc4ccco4)c(=N)n3Cc3ccco3)c(=O)n2c1,-14,69*,5,36,11,8,-5,.
O=C(NCCCC(NC(=O)OCc1ccccc1)C(=O)O)OCc1ccccc1 (centres undefined),1,-6,-4,2,-1,.,.,.
Cc1ccc(S(=O)(=O)N[C@H](C(=O)OCC(=O)NC(=O)NCc2ccco2)C(C)C)cc1,1,62*,-1,10,-1,26,-22,.
COC(=O)c1sccc1NC(=O)CSc1ccccc1N,7,58*,-1,0,0,-22,-19,.
C[N+]1(C2CCC3CCCC2C3O)CCCC1 (centres undefined),2,93*,-3,3,-1,76*,-16,-24
COc1ccc(NC(=O)CNS(=O)(=O)c2ccc(Cl)cc2)cc1,-4,3,0,1,0,.,.,.
COC(/C(=N/O)c1ccc(Cl)cc1)c1ccccc1 (centres undefined),1,-12,-2,3,2,.,.,.
SMILES,SUMO1-SIM PPI,Scp1 inh,STEP inh,DNMT1 block,LMPTP inh,Scp-1 conf,MG interference,Scp-1 Tm shift
C=C(C)C(=O)Nc1cccc(C2=NOC3(C2)C[C@@H](C(N)=O)N(C(=O)CCCCC)C3)c1 (some centres undefined),.,83*,.,.,.,69*,-10,-6
CCOCc1c(C(=O)OCC(=O)Nc2ccccc2C(N)=O)oc2ccccc12,2,1,-2,-2,0,.,.,.
Cc1ccc(C)c(OCc2cc(C(=O)N3CCOCC3)no2)c1,0,-9,-2,2,-2,.,.,.
O=C(Nc1ncc2c(n1)CC(c1ccco1)CC2=O)c1ccccc1 (centres undefined),-4,-8,0,-1,5,.,.,.
O=C(OCCCc1cc2ccccc2c(=O)o1)c1ccc2c(c1)OCO2,0,-3,2,3,0,.,.,.
C[C@@H]1CN([C@@H](C)CO)C(=O)CCCn2nncc2CO[C@@H]1CN(C)C(=O)OCc1ccccc1,5,.,5,8,-1,.,.,.
O=C(CCN1C(=O)/C(=C/c2ccc(Cl)cc2)SC1=S)Nc1cccc(C(=O)O)c1,-7,89*,10,0,1,66*,-3,9.7*
CCN1CCN(C(=O)c2ccccc2N(Cc2ccccc2)S(=O)(=O)c2ccc(OC)cc2)CC1,5,2,4,2,-2,.,.,.
Cc1ccc(OCC(=O)N/N=C/C=C/c2ccco2)cc1,0,73*,-1,26,3,59*,-10,7.5*
Cn1c(=O)c(=O)n(C)c2cc(S(=O)(=O)N3CCCC3C(=O)Nc3ccccc3F)ccc21 (centres undefined),-1,0,0,0,0,-7,-7,.
CCN(CC)c1ccc(NC(=O)CSc2nc(C)cc(=O)[nH]2)cc1,1,3,-1,-5,-2,.,.,.
COc1ccc(C(=O)Nc2cc(C)on2)c(OC)c1,-5,1,0,2,-1,.,.,.
CC(=O)N1CCCc2cc(S(=O)(=O)CCC(=O)N3CCN(c4cccc(C)c4)C(C)C3)ccc21 (centres undefined),8,50*,-2,33,0,26,6,.
Cc1cccc(OCCOCCN2CCOCC2)c1C,3,51*,2,2,0,-16,-13,.
COc1ccc(NC(=O)CS(=O)CC(=O)Nc2ccc(NC(C)=O)cc2)cc1 (centres undefined),6,79*,41*,7,0,68*,-7,-3
Cc1ccc(C(=O)Nc2cccc(NC(=O)c3ccc(C)c([N+](=O)[O-])c3)n2)cc1[N+](=O)[O-],18,70*,4,31,36,67*,-10,14*

# Source: PubChem
